Values joined by “and” are separate entries in the source; they are usually repeats but may differ in a detail not shown here. Equal entries are not always repeated. Structures can show the parent of a compound that is named as a salt.
Tests used:
Cavia porcellus [1] = assay: Ex vivo inhibition of collagen induced guinea pig platelet aggregation following 0.08 mmol/kg administration.; type: functional
Outline: (§1)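 Male rats (~200 g) or guinea pigs (~300 g), overnight fasted, n=5-10, received compound orally in 1% methylcellulose (5 mL/kg); vehicle-only controls. After 2 h, CO2 kill and vena cava blood into citrate (102 mM rat, 129 mM guinea pig). PRP set to 800000/µL (rat) or 500000/µL (guinea pig). Collagen EC50 (response of 50 mm; max 50 µg/mL) interpolated from a log plot. Dose ratio = treated/control mean EC50; t-test. Pooled PRP sometimes used.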

Cavia porcellus [2] = assay: Ex vivo inhibition of ADP induced guinea pig platelet aggregation following 0.08 mmol/kg administration.; type: functional
Outline: (§2)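 Fasted male rats (~200 g) or guinea pigs (~300 g), n=5-10, dosed orally (5 mL/kg) in 1% methylcellulose; methylcellulose alone as control. Killed with CO2 after 2 h. Vena cava blood citrated (102 mM rat, 129 mM guinea pig); PRP adjusted to 800000/µL (rat) or 500000/µL (guinea pig). EC25 for first-phase ADP aggregation (max 8 µM) interpolated from two 2-fold-spaced ADP levels. Dose ratio = treated/control mean EC25; Student's t-test. Some groups tested as pooled PRP.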

Cavia porcellus [3] = assay: The compound was tested ex vivo at a dose of 0.04 mmol/kg for ADP induced platelet aggregation in guinea pig; type: functional; outline: as §2
Cavia porcellus [4] = assay: The compound was tested ex vivo at a dose of 0.04 mmol/kg for collagen induced platelet aggregation in guinea pig; type: functional; outline: as §1
Cavia porcellus [5] = assay: The compound was tested ex vivo at a dose of 0.15 mmol/kg for ADP induced platelet aggregation in guinea pig; type: functional; outline: as §2
Cavia porcellus [6] = assay: The compound was tested ex vivo at a dose of 0.15 mmol/kg for collagen induced platelet aggregation in guinea pig; type: functional; outline: as §1
Rattus norvegicus [7] = assay: The compound was tested ex vivo at a dose of 0.3 mmol/kg for collagen induced platelet aggregation in rat; type: functional; outline: as §1
Rattus norvegicus [8] = assay: The compound was tested ex vivo at a dose of 0.15 mmol/kg for collagen induced platelet aggregation in rat; type: functional; outline: as §1
Rattus norvegicus [9] = assay: The compound was tested ex vivo at a dose of 0.15 mmol/kg for ADP induced platelet aggregation in rat; type: functional; outline: as §2
Rattus norvegicus [10] = assay: The compound was tested ex vivo at a dose of 0.15 mmol/kg for ADP induced platelet aggregation in rat
Rattus norvegicus [11] = assay: The compound was tested at a dose of 0.15 mmol/kg ex vivo for collagen induced platelet aggregation in rat; type: functional; outline: as §1
Cavia porcellus [12] = assay: The compound was tested ex vivo at a dose of 0.08 mmol/kg for collagen induced platelet aggregation in guinea pig; type: functional; outline: as §1
Cavia porcellus [13] = assay: The compound was tested ex vivo at a dose of 0.08 mmol/kg for ADP induced platelet aggregation in guinea pig; type: functional; outline: as §2
Rattus norvegicus [14] = assay: The compound was tested ex vivo at a dose of 0.08 mmol/kg for collagen induced platelet aggregation in rat; type: functional; outline: as §1
Rattus norvegicus [15] = assay: The compound was tested ex vivo at a dose of 0.08 mmol/kg for ADP induced platelet aggregation in rat; type: functional; outline: as §2
Cavia porcellus [16] = assay: The compound was tested at a dose of 0.08 mmol/kg ex vivo for collagen induced platelet aggregation in guinea pig; type: functional; outline: as §1
Cavia porcellus [17] = organism: Cavia porcellus; assay: The compound was tested ex vivo for collagen induced platelet aggregation in guinea pig; type: functional; outline: as §1
Cavia porcellus [18] = organism: Cavia porcellus; assay: The compound was tested ex vivo for ADP induced platelet aggregation in guinea pig; type: functional; outline: as §2
Homo sapiens [19] = organism: Homo sapiens; assay: In vitro inhibitory activity against human platelet aggregation in the presence of Adenosine diphosphate; type: functional
Outline: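 Human citrated PRP, platelet count adjusted to 350000/µL with autologous platelet-poor plasma. 90 µL PRP preincubated 3 min at 37 °C with compound or saline (DMF vehicle where needed), stirred at 1100 rpm. ADP chosen per preparation to give a clear first-phase response (typically 1 µM). Photometric read-out: maximum rise in light transmission within 1 min. IC50 determined.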

Homo sapiens [20] = organism: Homo sapiens; assay: In vitro inhibitory activity against human platelet aggregation in the presence of collagen; type: functional, organism-based
Rattus norvegicus [21] = organism: Rattus norvegicus; assay: The compound was tested ex vivo for collagen induced platelet aggregation in rat; type: functional; outline: as §1
Rattus norvegicus [22] = organism: Rattus norvegicus; assay: The compound was tested ex vivo for ADP induced platelet aggregation in rat; type: functional; outline: as §2
Homo sapiens [23] = assay: The compound was tested ex vivo at a dose of 0.1 mmol/kg for ADP induced platelet aggregation in rat

O=c1c2ccccc2sn1CCCN1CCCC1
Activity (Cavia porcellus [1]): 6.2
Activity (Cavia porcellus [2]): 2

CCN(CC)CCn1sc2cc(C)cc(C)c2c1=O
Activity (Cavia porcellus [3]): 2.2
Dose ratio (treated/control collagen EC50) (Cavia porcellus [4]): >17

COc1cc2sn(CCCc3ccccn3)c(=O)c2cc1OC
Activity (Cavia porcellus [5]): 2.4
collagen EC50 dose ratio (treated/control) (Cavia porcellus [6]): >27

O=c1c2ccccc2sn1CCO
Activity (Rattus norvegicus [7]): 1.3

O=c1c2ccccc2sn1CCCN1CC2CCC(CC2)C1
Activity (Cavia porcellus [1]): 1.8
Activity (Cavia porcellus [2]): 1.2

O=c1c2ccccc2sn1-c1ccccn1
Activity (Rattus norvegicus [7]): 0.9

O=c1c2ccccc2sn1-c1ccccc1
Activity (Rattus norvegicus [8]): 1.1
Activity (Rattus norvegicus [9]): 0.9

O=c1c2ccccc2sn1CCCCN1CC2CCC(CC2)C1
Activity (Cavia porcellus [1]): 4.1
Activity (Cavia porcellus [2]): 1.6

COc1cc2sn(CCCN3CC4CCC(CC4)C3)c(=O)c2cc1OC
Activity (Cavia porcellus [1]): 1.6
Activity (Cavia porcellus [2]): 0.9

O=c1c2ccccc2sn1CCCCCN1CCCCC1
Activity (Cavia porcellus [1]): 1.1
Activity (Cavia porcellus [2]): 1.3

Cc1cc2sn(CCN3CC4CCC(CC4)C3)c(=O)c2cc1C
Activity (Rattus norvegicus [10]): 1
Activity (Rattus norvegicus [11]): 1
Activity (Cavia porcellus [6]): 0.7
Activity (Rattus norvegicus [9]): 1.3

Cc1cc(C)c2c(=O)n(CCN3CCCC3)sc2c1
Activity (Cavia porcellus [12]): > 23
Activity (Cavia porcellus [1]): >23
Activity (Cavia porcellus [13]): > 32
Activity (Cavia porcellus [2]): >32

O=c1c2ccccc2sn1CCN1CCCCC1
Activity (Cavia porcellus [1]): 5
Activity (Rattus norvegicus [14]): 4
Activity (Rattus norvegicus [15]): 1.7
Activity (Cavia porcellus [2]): 1.4

Cc1cc(C)c2c(=O)n(CCCCN3CC4CCC(CC4)C3)sc2c1
Activity (Cavia porcellus [3]): 0.8
Dose ratio (treated/control collagen EC50) (Cavia porcellus [4]): 1.1

O=c1c2ccccc2sn1CCCCN1CCOCC1
Activity (Cavia porcellus [1]): 2.4
Activity (Cavia porcellus [2]): 1.1

O=c1c2ccccc2sn1CCCN1CCOCC1
Activity (Cavia porcellus [1]): 2.5
Activity (Cavia porcellus [2]): 1.3

COc1cc2sn(CCCCN3CCCCC3)c(=O)c2cc1OC
Activity (Cavia porcellus [1]): 1.6
Activity (Cavia porcellus [2]): 1.1

COc1cc2sn(CCCN3CCCCC3)c(=O)c2cc1OC
Activity (Cavia porcellus [16]): 2.5
Activity (Cavia porcellus [2]): 1.1

O=c1c2ccccc2sn1CCN1CCOCC1
Activity (Rattus norvegicus [8]): 1
Activity (Rattus norvegicus [9]): 1

Cc1cc(C)c2c(=O)n(CCc3ccccn3)sc2c1
Activity (Cavia porcellus [3]): 1
Dose ratio (treated/control collagen EC50) (Cavia porcellus [4]): 1.6

COc1cc2sn(CCCCCCN3CC4CCC(CC4)C3)c(=O)c2cc1OC
collagen EC50 dose ratio (treated/control) (Cavia porcellus [17]): 2
Activity (Cavia porcellus [18]): 1.1

COc1cc2sn(CCCCCN3CC4CCC(CC4)C3)c(=O)c2cc1OC
collagen EC50 dose ratio (treated/control) (Cavia porcellus [17]): 4.1
Activity (Cavia porcellus [18]): 1.7

Cc1cc2sn(CCN3CCCC3)c(=O)c2cc1C
Activity (Cavia porcellus [5]): 1.9
Activity (Rattus norvegicus [8]): 2.7
Activity (Cavia porcellus [6]): > 10
Activity (Rattus norvegicus [9]): 1.4

COc1cc2sn(CCN3CCCCC3)c(=O)c2cc1OC
Activity (Cavia porcellus [5]): 1.9
Activity (Rattus norvegicus [8]): 2.2
collagen EC50 dose ratio (treated/control) (Cavia porcellus [6]): 7.3
Activity (Rattus norvegicus [9]): 1.1

O=c1c2cc(Cl)c(Cl)cc2sn1CCN1CC2CCC(CC2)C1
Activity (Rattus norvegicus [7]): 1

CC(=O)Oc1ccccc1C(=O)O [ASPIRIN]
IC50 (Homo sapiens [19]): > 1000 µM
IC50 (Homo sapiens [20]): 68 µM
Activity (Rattus norvegicus [21]): 1.5 and 1.8
Activity (Cavia porcellus [18]): 1
Activity (Rattus norvegicus [22]): 1.1 and 1

Clc1ccccc1CN1CCc2sccc2C1 [TICLOPIDINE HYDROCHLORIDE]
IC50 (Homo sapiens [23]): 2000 µM
IC50 (Homo sapiens [20]): 1060 µM

Reference: ChEMBL document CHEMBL1122845, “Inhibitors of blood platelet aggregation. Effects of some 1,2-benzisothiazol-3-ones on platelet responsiveness to adenosine diphosphate and collagen” (J Med Chem, 1985)
